Data set [1] in a line: (§1) Acute toxicity in po dosed albino CFW mouse assessed as mortality measured over 48 hrs. The data set is classed as organism-based. The note with it: albino CFW, in vivo.
A short description of data set [2]: (§2) Acute toxicity in ip dosed albino CFW mouse assessed as mortality measured over 48 hrs. The format is organism-based. The settings on record: albino CFW, in vivo.
The test system of data set [3] is Mus musculus. Nature of the data set: Antidepressant activity in CFW mouse assessed as reversal of reserpine-induced hypothermia by measuring temperature index at 0.14 mmol/kg, sc measured every 30 mins up to 1.5 hrs. The format is functional.
The subject of data set [4] is Mus musculus. Description: Antiparkinsonian activity in CFW mouse assessed as reversal of reserpine-induced catalepsy at 0.14 mmol/kg, sc measured every 30 mins up to 1.5 hrs. The data set is classed as functional, organism-based.
For data set [5], the system named is Mus musculus. Description: Antidepressant activity in CFW mouse assessed as reversal of reserpine-induced hypothermia by measuring temperature index at 0.04 mmol/kg, sc measured every 30 mins up to 1.5 hrs. The format is functional.
The test system of data set [6] is Mus musculus. Nature of the data set: Antiparkinsonian activity in CFW mouse assessed as reversal of reserpine-induced catalepsy at 0.08 mmol/kg, sc measured every 30 mins up to 1.5 hrs. The data set is classed as functional, organism-based.
Data set [7] concerns Rattus norvegicus. Nature of the data set: Antiparkinsonian activity in Wistar rat assessed as reversal of reserpine-induced catalepsy at 0.11 mmol/kg, po measured every 30 mins up to 1.5 hrs. The format is functional, organism-based.
In data set [8] the test system is Mus musculus. Description: Antiparkinsonian activity in CFW mouse assessed as reversal of reserpine-induced catalepsy at 0.09 mmol/kg, sc measured every 30 mins up to 1.5 hrs. The data set is classed as functional, organism-based. In outline:
(§3)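 Groups of five CFW mice were given reserpine 4 mg/kg sc, and catalepsy was assessed 2.5 h later. Reversal was scored 0–5: 0 no effect, 1 marginal, 2 significant, 3 marked, 4 approaching complete, 5 complete reversal.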

Data set [9] has as its system Rattus norvegicus. Nature of the data set: Antiparkinsonian activity in Wistar rat assessed as reversal of reserpine-induced catalepsy at 0.14 mmol/kg, po measured every 30 mins up to 1.5 hrs. The data set is classed as functional, organism-based.
Data set [10] has as its system Mus musculus. Description: Antiparkinsonian activity in CFW mouse assessed as reversal of reserpine-induced catalepsy at 0.07 mmol/kg, sc measured every 30 mins up to 1.5 hrs. The data set is classed as functional, organism-based. In outline: as §3
Data set [11] has as its system Mus musculus. Nature of the data set: Antidepressant activity in CFW mouse assessed as reversal of reserpine-induced hypothermia by measuring temperature index at 0.21 mmol/kg, sc measured every 30 mins up to 1.5 hrs. The data set is classed as functional.
Data set [12] has as its system Mus musculus. Nature of the data set: Antiparkinsonian activity in CFW mouse assessed as reversal of reserpine-induced catalepsy at 0.21 mmol/kg, sc measured every 30 mins up to 1.5 hrs. The format is functional, organism-based.
For data set [13], the system named is Rattus norvegicus. Nature of the data set: Antiparkinsonian activity in Wistar rat assessed as reversal of reserpine-induced catalepsy at 0.21 mmol/kg, po measured every 30 mins up to 1.5 hrs. The data set is classed as functional, organism-based.
The subject of data set [14] is Mus musculus. Nature of the data set: Antidepressant activity in CFW mouse assessed as reversal of reserpine-induced hypothermia by measuring temperature index at 0.20 mmol/kg, sc measured every 30 mins up to 1.5 hrs. The format is functional, organism-based.
Data set [15] has as its system Mus musculus. Description: Antiparkinsonian activity in CFW mouse assessed as reversal of reserpine-induced catalepsy at 0.20 mmol/kg, sc measured every 30 mins up to 1.5 hrs. The format is functional, organism-based.
The subject of data set [16] is Mus musculus. Description: Antidepressant activity in CFW mouse assessed as reversal of reserpine-induced hypothermia by measuring temperature index at 0.17 mmol/kg, sc measured every 30 mins up to 1.5 hrs. The format is functional.
The test system of data set [17] is Mus musculus. Nature of the data set: Antiparkinsonian activity in CFW mouse assessed as reversal of reserpine-induced catalepsy at 0.17 mmol/kg, sc measured every 30 mins up to 1.5 hrs. The data set is classed as functional, organism-based.
In data set [18] the test system is Rattus norvegicus. Nature of the data set: Potency index, ratio of compound to amantadine for antiparkinsonian activity in po dosed Wistar rat assessed as reversal of reserpine-induced catalepsy. The data set is classed as functional.
Data set [19] concerns Mus musculus. Described as §1. The data set is classed as organism-based. The settings on record: in vivo, 48 h.
Data set [20] concerns Mus musculus. The data set is described as §2. The data set is classed as organism-based. The note with it: in vivo, 48 h.
The subject of data set [21] is Mus musculus. Nature of the data set: Antidepressant activity in CFW mouse assessed as reversal of reserpine-induced hypothermia by measuring temperature index at 0.03 mmol/kg, sc measured every 30 mins up to 1.5 hrs. The data set is classed as functional. Summed up: (§4)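 Groups of five CFW mice received reserpine 4 mg/kg sc. After 2.5 h, rectal temperature was taken. The temperature index (TI) is the sum of the group's mean changes from its mean initial temperature at 30, 60 and 90 min. Scoring: 0 = no effect, 1 = TI 5–10, 2 = TI >10. A run was repeated if the reserpine control TI fell outside −5 to −15.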

The subject of data set [22] is Mus musculus. Nature of the data set: Antidepressant activity in CFW mouse assessed as reversal of reserpine-induced hypothermia by measuring temperature index at 0.09 mmol/kg, sc measured every 30 mins up to 1.5 hrs. The format is functional. Summed up: as §4
In data set [23] the test system is Rattus norvegicus. Description: Antiparkinsonian activity in Wistar rat assessed as reversal of reserpine-induced catalepsy at 0.07 mmol/kg, po measured every 30 mins up to 1.5 hrs. The data set is classed as functional, organism-based.
The subject of data set [24] is Mus musculus. Nature of the data set: Antidepressant activity in CFW mouse assessed as reversal of reserpine-induced hypothermia by measuring temperature index at 0.16 mmol/kg, sc measured every 30 mins up to 1.5 hrs. The data set is classed as functional.
Data set [25] relates to Mus musculus. Description: Antiparkinsonian activity in CFW mouse assessed as reversal of reserpine-induced catalepsy at 0.16 mmol/kg, sc measured every 30 mins up to 1.5 hrs. The format is functional, organism-based.
The subject of data set [26] is Mus musculus. Description: Antidepressant activity in CFW mouse assessed as reversal of reserpine-induced hypothermia by measuring temperature index at 0.32 mmol/kg, sc measured every 30 mins up to 1.5 hrs. The format is functional, organism-based.
The subject of data set [27] is Mus musculus. Nature of the data set: Antiparkinsonian activity in CFW mouse assessed as reversal of reserpine-induced catalepsy at 0.32 mmol/kg, sc measured every 30 mins up to 1.5 hrs. The data set is classed as functional, organism-based.

Calls of active or inactive are those of the source. The calls are words filed in the database; no cut-off is given here.

By LD50 is commonly meant the dose at which mortality reaches 50%. Consider `CNCC1CC2CC3CC(C2)C1C3.O=C(O)/C=C\C(=O)O` (stereo unspecified), for which the LD50 at 48 h in [1] is 1000 µmol/kg; in data set [2], 500 µmol/kg. Besides, in the data set with Mus musculus [3], the Activity was 5. Further, the result in the data set with Mus musculus [4] was inactive.

Consider `CNCCC12CC3CC(CC(C3)C1Br)C2.O=C(O)/C=C\C(=O)O` (stereo unspecified), for which the median lethal dose (LD50) at 48 h in data set [1] was 1600 µmol/kg; in data set [2], 400 µmol/kg. Further, the Activity with Mus musculus [5] turned out to be 5. For the same compound, the result in the data set on Mus musculus [6] was inactive. In addition, in the data set with Rattus norvegicus [7], the result was Active.

On to `c1ccc(CCNC2CC3CC4CC(C3)C2C4)cc1` (stereo in doubt; 12), for which the result in the data set on Mus musculus [8] was Active. The result in the data set on Rattus norvegicus [9] was inactive.

Consider `c1ccc(CCNC2CC3CC4CC(C3)C2C4)cc1` (stereo in doubt; 13), for which the result with Mus musculus [10] was inactive. Besides, in the data set with Rattus norvegicus [9], the outcome was Active.

`NC12CC3CC(CC(C3)C1)C2` [AMANTADINE]: the Activity with Mus musculus [11] was determined as 5. Also, the outcome with Mus musculus [12] was inactive. Further, the result in the data set on Rattus norvegicus [13] was Active.

In the case of `CN(C)CC1(O)CC2CC3CC(C2)C1C3.Cl` (stereo unspecified), the values for the median lethal dose (LD50) at 48 h in [1] and in data set [2] were 1600 µmol/kg and 1200 µmol/kg, respectively. The outcome with Mus musculus [14] and in the data set on Mus musculus [15] was inactive.

Take `CNCC12CC3CC(CC(C3)C1Br)C2.Cl` (stereo unspecified): the LD50 at 48 h in [1] and in data set [2] was 1000 µmol/kg each time. Further, the Activity in the data set on Mus musculus [16] was determined as 5. For the same compound, the outcome in the data set with Mus musculus [17] and with Rattus norvegicus [9] was Active. For the same compound, the Ratio in the data set with Rattus norvegicus [18] is given as 2.

Take `CNC1CC2CC3CC(C2)C1C3.Cl` (stereo unspecified): the 50% lethal dose (LD50) at 48 h turned out to be 2000 µmol/kg in data set [1] and 700 µmol/kg in data set [2]. Further, the result with Mus musculus [14] was inactive. The result in the data set on Mus musculus [15] was Active.

On to `Cl.c1ccc(CCNC2CC3CC4CC(C3)C2C4)cc1` (stereo in doubt; 13), for which the LD50 was determined as 0.5 mmol/kg in the data set on Mus musculus [19] and 0.2 mmol/kg in the data set with Mus musculus [20]. Besides, the Activity with Mus musculus [21] was 5.

Consider `Cl.c1ccc(CNC2CC3CC4CC(C3)C2C4)cc1` (stereo unspecified), for which the LD50 at 48 h is 700 µmol/kg in data set [1] and 500 µmol/kg in [2]. For the same compound, the Activity in the data set on Mus musculus [22] is greater than 10. Also, the result in the data set with Mus musculus [8] and in the data set on Rattus norvegicus [23] was Active.

Turning to `Cl.Clc1ccc(CNC2CC3CC4CC(C3)C2C4)cc1` (stereo unspecified), the results for the LD50 at 48 h in data set [1] and in data set [2] were 1900 µmol/kg and 600 µmol/kg, respectively. The Activity in the data set with Mus musculus [24] was found to be 5. The result with Mus musculus [25] was inactive.

Turning to `CNCC1(O)CC2CC3CC(C2)C1C3.O=C(O)/C=C\C(=O)O` (stereo unspecified), the median lethal dose (LD50) at 48 h in data set [1] came to 3900 µmol/kg; in data set [2] it was 1900 µmol/kg. The outcome in the data set on Mus musculus [26] and in the data set with Mus musculus [27] was inactive.

(Values after ChEMBL document CHEMBL3272084, “Adamantane and protoadamantanealkanamines as potential anti-Parkinson agents” (J Med Chem, 1976).)
